Results reported in ChEMBL document CHEMBL1165943, “Design and synthesis of new anticancer pyrimidines with multiple-kinase inhibitory effect” (Bioorg Med Chem, 2010).

Tests used:
BT-549 = assay: Growth inhibition of human BT549 cells after 48 hrs by sulforhodamine B assay; assay type: functional, cell-based; settings: BT-549, 48 h; for CC50: read-out: LC50 (the source's name)
Method in brief: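 Five-dose SRB assay. Cells in RPMI 1640 with 5% FBS and 2 mM L-glutamine were seeded at 5,000–40,000 cells/well, with a TCA-fixed time-zero plate (Tz) taken at 24 h. Compound stocks were in DMSO, serially diluted 10-fold or ½-log to five concentrations, and incubated 48 h at 37 °C. Plates were stained with SRB and read at 515 nm. IC₅₀ was taken where [(Ti−Tz)/(C−Tz)]×100 = 50.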

MDA-MB-468 = assay: Growth inhibition of human MDA-MB-468 cells after 48 hrs by sulforhodamine B assay; assay type: functional, cell-based; settings: MDA-MB-468, 48 h
Method in brief: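 Cells grown in RPMI 1640 with 5% FBS and 2 mM L-glutamine, seeded at 5,000–40,000 cells/well according to doubling time. After 24 h, time-zero plates are TCA-fixed. Five concentrations (10-fold or ½log dilutions, DMSO stocks) are applied for 48 h at 37 °C, 5% CO₂. Cells are TCA-fixed, SRB-stained and read at 515 nm. IC₅₀ is taken from [(Ti−Tz)/(C−Tz)]×100 = 50.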

EKVX = assay: Cytotoxicity against human EKVX cells assessed as cell growth at 0.001 uM after 48 hrs by sulforhodamine B assay; assay type: functional; settings: read-out: Activity
NCI-H522 = assay: Cytotoxicity against human NCI-H522 cells assessed as cell growth at 0.001 uM after 48 hrs by sulforhodamine B assay; assay type: functional; settings: NCI-H522, 48 h, read-out: Activity
COLO 205 = assay: Cytotoxicity against human COLO205 cells assessed as cell growth at 0.001 uM after 48 hrs by sulforhodamine B assay; assay type: functional; settings: COLO 205, 48 h, read-out: Activity
Method in brief: (§1)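 Cells grown in RPMI 1640 with 5% FBS and 2 mM L-glutamine, seeded at 5,000–40,000 cells/well by doubling time. Time-zero plates TCA-fixed after 24 h. Five concentrations (10-fold or half-log dilutions from DMSO stock) added; 48 h at 37 °C, 5% CO2. Cold TCA fixation (final 10%, 60 min, 4 °C), 0.4% SRB stain, dye solubilized in 10 mM trizma base, A515.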

U-251 = assay: Cytotoxicity against human U251 cells assessed as cell growth at 0.001 uM after 48 hrs by sulforhodamine B assay; assay type: functional; settings: U-251, 48 h, read-out: Activity
M14 = assay: Cytotoxicity against human M14 cells assessed as cell growth at 0.001 uM after 48 hrs by sulforhodamine B assay; assay type: functional; settings: M14, 48 h, read-out: Activity
SK-MEL-2 = assay: Cytotoxicity against human SK-MEL-2 cells assessed as cell growth at 0.001 uM after 48 hrs by sulforhodamine B assay; assay type: functional; settings: SK-MEL-2, 48 h, read-out: Activity
OVCAR-5 = assay: Cytotoxicity against human OVCAR5 cells assessed as cell growth at 0.001 uM after 48 hrs by sulforhodamine B assay; assay type: functional; settings: OVCAR-5, 48 h, read-out: Activity
NCI/ADR-RES = assay: Cytotoxicity against human NCI/ADR-RES cells assessed as cell growth at 0.001 uM after 48 hrs by sulforhodamine B assay; assay type: functional; settings: read-out: Activity
ACHN = assay: Cytotoxicity against human ACHN cells assessed as cell growth at 0.001 uM after 48 hrs by sulforhodamine B assay; assay type: functional; settings: read-out: Activity; method in brief: as §1
HOP-62 = assay: Cytotoxicity against human HOP62 cells assessed as cell growth at 100 nM after 48 hrs by sulforhodamine B assay; assay type: functional; settings: HOP-62, 48 h, read-out: Activity
UACC-257 [1] = assay: Cytotoxicity against human UACC257 cells assessed as cell growth at 100 nM after 48 hrs by sulforhodamine B assay; assay type: functional; settings: UACC-257, 48 h, read-out: Activity
OVCAR-8 [2] = assay: Cytotoxicity against human OVCAR8 cells assessed as cell growth at 100 nM after 48 hrs by sulforhodamine B assay; assay type: functional; settings: OVCAR-8, 48 h, read-out: Activity
KM12 = assay: Cytotoxicity against human KM12 cells assessed as cell growth at 10 uM after 48 hrs by sulforhodamine B assay; assay type: functional; settings: KM12, 48 h, read-out: Activity
SF-295 = assay: Cytotoxicity against human SF295 cells assessed as cell growth at 0.01 uM after 48 hrs by sulforhodamine B assay; assay type: functional; settings: SF-295, 48 h, read-out: Activity
SK-MEL-5 = assay: Cytotoxicity against human SK-MEL-5 cells assessed as cell growth at 10 uM after 48 hrs by sulforhodamine B assay; assay type: functional; settings: SK-MEL-5, 48 h, read-out: Activity
UACC-257 [3] = assay: Cytotoxicity against human UACC257 cells assessed as cell growth at 10 uM after 48 hrs by sulforhodamine B assay; assay type: functional; settings: UACC-257, 48 h, read-out: Activity
UACC-62 = assay: Cytotoxicity against human UACC62 cells assessed as cell growth at 10 uM after 48 hrs by sulforhodamine B assay; assay type: functional; settings: UACC-62, 48 h, read-out: Activity
CAKI-1 = assay: Cytotoxicity against human Caki1 cells assessed as cell growth at 10 uM after 48 hrs by sulforhodamine B assay; assay type: functional; settings: CAKI-1, 48 h, read-out: Activity; method in brief: as §1
HCT-116 = assay: Cytotoxicity against human HCT116 cells assessed as cell growth at 1 uM after 48 hrs by sulforhodamine B assay; assay type: functional; settings: HCT-116, 48 h, read-out: Activity
SF-539 = assay: Cytotoxicity against human SF539 cells assessed as cell growth at 1 uM after 48 hrs by sulforhodamine B assay; assay type: functional; settings: SF-539, 48 h, read-out: Activity
OVCAR-8 [4] = assay: Cytotoxicity against human OVCAR8 cells assessed as cell growth at 0.01 uM after 48 hrs by sulforhodamine B assay; assay type: functional; settings: OVCAR-8, 48 h, read-out: Activity
UACC-257 [5] = assay: Cytotoxicity against human UACC257 cells assessed as cell growth at 1 uM after 48 hrs by sulforhodamine B assay; assay type: functional; settings: UACC-257, 48 h, read-out: Activity
HL-60(TB) = assay: Growth inhibition of human HL-60(TB) cells after 48 hrs by sulforhodamine B assay; assay type: functional, cell-based; settings: HL-60, 48 h; for CC50: read-out: LC50 (the source's name)
Method in brief: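 HL-60(TB) suspension cells in RPMI 1640 with 5% FBS receive five 10-fold or ½log drug dilutions from DMSO stock for 48 h at 37 °C, 5% CO2. Settled cells are TCA-fixed, SRB-stained and read at 515 nm against a time-zero plate. […] is solved from [(Ti−Tz)/(C−Tz)]×100 = 50.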

A498 = assay: Cytotoxicity against human A498 cells assessed as cell growth at 1 uM after 48 hrs by sulforhodamine B assay; assay type: functional; settings: A498, 48 h, read-out: Activity; method in brief: as §1
DU-145 = assay: Cytotoxicity against human DU145 cells assessed as cell growth at 1 uM after 48 hrs by sulforhodamine B assay; assay type: functional; settings: DU-145, 48 h, read-out: Activity
NCI-H460 = assay: Cytotoxicity against human NCI-H460 cells assessed as cell growth at 10 uM after 48 hrs by sulforhodamine B assay; assay type: functional; settings: NCI-H460, 48 h, read-out: Activity

Structure (SMILES)	TGI (BT-549)	CC50 (BT-549)	GI50 (MDA-MB-468)	IC50 (MDA-MB-468)	LC50 (MDA-MB-468)	TGI (MDA-MB-468)	growth at 0.001 µM (EKVX)	growth at 0.001 µM (NCI-H522)	growth at 0.001 µM (COLO 205)	growth at 0.001 µM (U-251)	growth at 0.001 µM (M14)	growth at 0.001 µM (SK-MEL-2)	growth at 0.001 µM (OVCAR-5)	growth at 0.001 µM (NCI/ADR-RES)	growth at 0.001 µM (ACHN)	growth at 0.1 µM (HOP-62)	growth at 0.1 µM (UACC-257 [1])	growth at 0.1 µM (OVCAR-8 [2])	growth at 10 µM (KM12)	growth at 0.01 µM (SF-295)	also measured
CC(=O)c1ccccc1-c1ccc(-c2ccnc(NC(=O)Nc3cc(N4CCOCC4)cc(C(F)(F)F)c3)n2)cn1	> 100 µM	> 100 µM	> 100 µM	> 100 µM	> 100 µM	> 100 µM	95%	91%	109%	93%	94%	102%	94%	100%	97%	100%	83%	66%	82%	90%	growth at 10 µM (SK-MEL-5): 68%; growth at 10 µM (UACC-257 [3]): 92%; growth at 10 µM (UACC-62): 63%; growth at 10 µM (CAKI-1): 86%; growth at 1 µM (HCT-116): 69%; growth at 1 µM (SF-539): 45%; growth at 0.01 µM (OVCAR-8 [4]): 93%; growth at 1 µM (UACC-257 [5]): 66%; GI50 (HL-60(TB)): > 100 µM; IC50 (HL-60(TB)): > 100 µM; TGI (HL-60(TB)): > 100 µM; CC50 (HL-60(TB)): > 100 µM; growth at 1 µM (A498): 83%; growth at 1 µM (DU-145): 19%; growth at 10 µM (NCI-H460): 88%
CC(=O)Nc1cccc(-c2ccc(-c3ccnc(NC(=O)Nc4cc(C(F)(F)F)cc(C(F)(F)F)c4)n3)cn2)c1.Cl	20.4 µM	46.3 µM	0.837 µM	0.837 µM	5.85 µM	2.35 µM	90%	86%	103%	98%	94%	95%	97%	95%	101%	100%	78%	85%	100%	94%	GI50 (BT-549): 7.07 µM; IC50 (BT-549): 7.07 µM; growth at 10 µM (SK-MEL-5): 100%; growth at 10 µM (UACC-257 [3]): -89%; growth at 10 µM (UACC-62): 100%; growth at 10 µM (CAKI-1): -36%; growth at 1 µM (HCT-116): -35%; growth at 1 µM (SF-539): 37%; growth at 0.01 µM (OVCAR-8 [4]): 96%; growth at 1 µM (UACC-257 [5]): -45%; GI50 (HL-60(TB)): 3.78 µM; IC50 (HL-60(TB)): 3.78 µM; TGI (HL-60(TB)): 96.1 µM; CC50 (HL-60(TB)): > 100 µM; growth at 1 µM (A498): 41%; growth at 1 µM (DU-145): 38%; growth at 10 µM (NCI-H460): -60%
